Test results published in ChEMBL document CHEMBL4152324 (Eur J Med Chem, 2018).
The source made the active and inactive calls. The calls are words filed in the database; no cut-off is given here.

Assays:
[1] = molecular target: T1, NAD-dependent protein deacetylase sirtuin-2 (Homo sapiens, UniProt Q8IXJ6); assay: Inhibition of recombinant His-tagged SIRT2 (56 to 356 residues) (unknown origin) expressed in Escherichia coli Transetta(DE3) using AcIQF as substrate preincubated for 30 mins followed by substrate and NAD+ addition measured after 2 hrs by fluorescence assay
T1 sequence (Q8IXJ6 whole entry): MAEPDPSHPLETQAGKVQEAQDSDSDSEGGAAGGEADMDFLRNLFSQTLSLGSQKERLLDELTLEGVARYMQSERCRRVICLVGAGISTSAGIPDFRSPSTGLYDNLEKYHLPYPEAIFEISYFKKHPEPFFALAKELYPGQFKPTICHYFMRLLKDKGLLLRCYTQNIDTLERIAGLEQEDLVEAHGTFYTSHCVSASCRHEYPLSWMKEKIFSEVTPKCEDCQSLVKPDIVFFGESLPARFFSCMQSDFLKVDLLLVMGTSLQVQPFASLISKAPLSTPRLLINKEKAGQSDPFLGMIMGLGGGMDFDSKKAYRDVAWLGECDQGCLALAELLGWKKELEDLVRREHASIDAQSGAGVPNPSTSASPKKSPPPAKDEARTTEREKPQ

[2] = test system: NCI-H441; assay: Antimigratory activity against human NCI-H441 cells assessed as reduction in wound closure at 30 uM after 24 hrs by light microscopic method; type: functional, cell-based
In short: (§1)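 Confluent monolayers in 12-well plates were scratched with a sterile pipette tip, then treated with DMSO vehicle or compound for 24 h. Wounds photographed by digital camera on a light microscope.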

[3] = test system: NCI-H441; assay: Induction of apoptosis in human NCI-H441 cells assessed as live cells at 30 uM after 48 hrs by Annexin V-FITC/propidium iodide staining based flow cytometry (reference value: 88.5%); type: functional
[4] = test system: NCI-H441; assay: Anti-invasive activity against human NCI-H441 cells at 30 uM after 48 hrs by crystal violet staining based transwell assay; type: functional, cell-based
In short: (§2)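 H441 cells in serum-free RPMI1640 seeded at 5 × 10⁴/100 μL into Matrigel-precoated insert upper chambers, with DMSO vehicle or compound in serum-free medium above. Lower chambers held RPMI1640 complete medium. After 48 h, invaded cells fixed with methanol and stained with 0.05% crystal violet (w/v).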

[5] = test system: NCI-H441; assay: Induction of apoptosis in human NCI-H441 cells assessed as necrotic cells at 30 uM after 48 hrs by Annexin V-FITC/propidium iodide staining based flow cytometry (reference value: 1.79%); type: functional
[6] = test system: NCI-H441; assay: Anticlonogenic activity against human NCI-H441 cells at 10 to 30 uM after 2 weeks by crystal violet staining based assay; type: functional, cell-based
In short: (§3)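 Cells seeded at 5,000 per well in six-well plates and exposed to DMSO vehicle or compound for 2 weeks, with agents replaced every 3 days. Cells then fixed with methanol and stained with 0.05% crystal violet (w/v).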

[7] = test system: NCI-H441; assay: Induction of apoptosis in human NCI-H441 cells assessed as late apoptotic cells at 30 uM after 48 hrs by Annexin V-FITC/propidium iodide staining based flow cytometry (reference value: 7.25%); type: functional
[8] = test system: NCI-H441; assay: Induction of apoptosis in human NCI-H441 cells assessed as early apoptotic cells at 30 uM after 48 hrs by Annexin V-FITC/propidium iodide staining based flow cytometry (reference value: 2.47%); type: functional
[9] = test system: NCI-H441; assay: Antiproliferative activity against human NCI-H441 cells assessed as reduction in EdU incorporation at 30 uM after 48 hrs by DAPI staining based fluorescence microscopic method; type: functional, cell-based
In short: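 Cells in 96-well plates treated with DMSO vehicle or compound (30 μM) for 48 h. Proliferation measured by EdU incorporation kit per manufacturer. EdU and DAPI nuclear fluorescence imaged on a high-content reader.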

[10] = test system: NCI-H441; assay: Antiproliferative activity against human NCI-H441 cells after 72 hrs by MTT assay; type: functional, cell-based; conditions: NCI-H441, 72 h
In short: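 Cells in 96-well plates given DMSO vehicle or a range of compound concentrations for 72 h. MTT reagent (5 mg/mL stock) added, then 4 h at 37 °C. Formazan dissolved overnight in 20% acidified SDS (w/v), absorbance read at 570 nm. IC50 taken from the viability profile.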

[11] = test system: NCI-H441; assay: Antimigratory activity against human NCI-H441 cells assessed as reduction in wound closure at 10 to 30 uM after 24 hrs by light microscopic method; type: functional, cell-based; in short: as §1
[12] = molecular target: T2, NAD-dependent protein deacetylase sirtuin-2 (Homo sapiens) (UniProt Q8IXJ6); assay: Inhibition of SIRT2 in human NCI-H441 cells assessed as increase in acetylated alpha-tubulin level after 72 hrs by Western blot analysis; type: cell-based
T2 sequence (whole entry): T1 sequence (Q8IXJ6 whole entry)
In short: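 H441 cells (ATCC, passaged <6 months after resuscitation) exposed to compound for 72 h. Whole-cell lysates separated by SDS-PAGE, transferred to PVDF and probed with anti-Ac-α-tubulin and anti-α-tubulin (1:1,000), then HRP secondaries (1:5,000) with ECL detection. Ac-α-tubulin normalized to α-tubulin, expressed relative to untreated control set to 1.0.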

[13] = test system: NCI-H441; assay: Anti-invasive activity against human NCI-H441 cells after 48 hrs by crystal violet staining based transwell assay; type: functional, cell-based; in short: as §2
[14] = test system: NCI-H441; assay: Anticlonogenic activity against human NCI-H441 cells at 3 to 30 uM after 2 weeks by crystal violet staining based assay; type: functional, cell-based; in short: as §3

Row | SMILES | IC50 ([1]; read-out: IC50) [µM] | other results
1 | Cc1cc(C)nc(SCC(=O)Nc2cccc(COc3cccc(NC(=O)c4ccco4)c3)c2)n1 | 123 | 
2 | O=C(COc1cccc2ccccc12)Nc1cccc(COc2ccc(NC(=O)c3cccs3)cc2)c1 | > 300 | 
3 | Cc1cc(C)nc(SCC(=O)Nc2cccc(COc3ccc(NC(=O)c4cccs4)cc3)c2)n1 | 3.41 | 
4 | CNC(=S)NCCC(=O)Nc1ccc(OCc2cccc(NC(=O)CSc3nc(C)cc(C)n3)c2)cc1 | 11.7 | 
5 | CCOCC(=O)Nc1ccc(OCc2cccc(NC(=O)CSc3nc(C)cc(C)n3)c2)cc1 | 110 | 
6 | Cn1nnnc1SCC(=O)Nc1cccc(COc2ccc(NC(=O)c3cccs3)cc2)c1 | 44.5 | 
7 | Cc1cc(C)nc(SCC(=O)Nc2cccc(COc3ccc(NC(=O)C4CCCN4)cc3)c2)n1 (centres undefined) | 41.3 | 
8 | Cc1cc(C)nc(SCC(=O)Nc2cccc(COc3cccc(NC(=O)c4cccs4)c3)c2)n1 | 128 | 
9 | Cc1cc(C)nc(SCC(=O)Nc2cccc(COc3cccc(NC(=O)c4cnn(C)c4)c3)c2)n1 | 93.7 | Activity [2]: inactive; Activity [3]: 87.8%; Activity [4]: inactive; Activity [5]: 2.21%; Activity [6]: inactive; Activity [7]: 7.39%; Activity [8]: 2.61%; Activity [9]: inactive; IC50 [10]: > 100 µM
10 | Cc1cc(C)nc(SCC(=O)Nc2cccc(COc3ccc(NC(=O)CCCN[C@@H]4CCCC[C@H]4O)cc3)c2)n1 | 175 | 
11 | Cc1cc(C)nc(SCC(=O)Nc2cccc(COc3ccc(NC(=O)C4CCCN4C(=O)OC(C)(C)C)cc3)c2)n1 (centres undefined) | 76.1 | 
12 | Cc1cc(C)nc(SCC(=O)Nc2cccc(COc3ccc(NC(=O)CCCN)cc3)c2)n1 | 70.6 | 
13 | Cc1cc(C)nc(SCC(=O)Nc2cccc(COc3ccc(NC(=O)OC(C)(C)C)cc3)c2)n1 | 100 | 
14 | Cc1cc(C)nc(SCC(=O)Nc2cccc(COc3ccc(NC(=O)c4ccco4)cc3)c2)n1 | 3.1 | 
15 | CC(=O)NCC(=O)Nc1ccc(OCc2cccc(NC(=O)CSc3nc(C)cc(C)n3)c2)cc1 | > 300 | 
16 | Cc1cc(C)nc(SCC(=O)Nc2cccc(COc3ccc(NC(=O)CNC(=O)OCc4ccccc4)cc3)c2)n1 | > 300 | 
17 | Cc1cc(C)nc(SCC(=O)Nc2cccc(COc3ccc(NC(=O)c4cnn(C)c4)cc3)c2)n1 | 0.815 | Activity [11]: Active; Activity [3]: 87.8%; inhibition [12]: Dose-dependent effect; Activity [5]: 2.26%; Activity [13]: Dose-dependent effect; Activity [7]: 7.22%; Activity [8]: 2.69%; Activity [14]: Active; Activity [9]: Active; IC50 [10]: 3.93 µM
18 | Cc1cc(C)nc(SCC(=O)Nc2cccc(COc3ccc(NC(=O)CCN)cc3)c2)n1 | 300 | 
19 | Cn1cc(C(=O)Nc2ccc(OCc3cccc(NC(=O)COc4cccc5ccccc45)c3)cc2)cn1 | > 300 | 
20 | Cc1cc(C)nc(SCC(=O)Nc2cccc(COc3cccc(NC(=O)C4CCCN4)c3)c2)n1 (centres undefined) | 142 | 

Row | SMILES | IC50 ([1]; read-out: IC50) [µM] | other results
21 | Cc1cc(C)nc(SCC(=O)Nc2cccc(COc3ccccc3)c2)n1 | 25.9 | IC50 ([1]; read-out: pIC50 (converted)): 26.3 µM
22 | Cc1cc(C)nc(SCC(=O)Nc2cccc(COc3ccc(NC(=O)C4CCOCC4)cc3)c2)n1 | 1.32 | 
23 | CNC(=S)NCCCC(=O)Nc1ccc(OCc2cccc(NC(=O)CSc3nc(C)cc(C)n3)c2)cc1 | 9.56 | 
24 | Cc1cc(C)nc(SCC(=O)Nc2cccc(COc3ccc(NC(=O)c4ccccn4)cc3)c2)n1 | 29.4 | 
25 | Cc1cc(C)nc(SCC(=O)Nc2cccc(COc3ccc(NC(=O)CCCNC(=O)OC(C)(C)C)cc3)c2)n1 | > 300 | 
26 | C/C=C/C(=O)Nc1ccc(OCc2cccc(NC(=O)CSc3nc(C)cc(C)n3)c2)cc1 | 89.3 | 
27 | Cc1cc(C)cc(OCC(=O)Nc2cccc(COc3ccc(NC(=O)c4cccs4)cc3)c2)c1 | > 300 | 
28 | Cc1cc(C)nc(SCC(=O)Nc2cccc(COc3cccc(NC(=O)C4CCCN4C(=O)OC(C)(C)C)c3)c2)n1 (centres undefined) | 15.2 | 
29 | Cc1cc(C)nc(SCC(=O)Nc2cccc(COc3cccc(NC(=O)c4ccccn4)c3)c2)n1 | > 300 | 
30 | CC(C)n1cnc(SCC(=O)Nc2cccc(COc3ccc(NC(=O)c4cccs4)cc3)c2)n1 | 142 | 
31 | CC(C)n1ncnc1SCC(=O)Nc1cccc(COc2ccc(NC(=O)c3cccs3)cc2)c1 | 270 | 
32 | Cc1cc(C)nc(SCC(=O)Nc2cccc(COc3ccc(NC(=O)CCNC(=O)OC(C)(C)C)cc3)c2)n1 | 300 | 
33 | Cc1cccc(SCC(=O)Nc2cccc(COc3ccc(NC(=O)c4cccs4)cc3)c2)c1 | > 300 | 
34 | Cc1cc(C)nc(SCC(=O)Nc2cccc(COc3cccc(NC(=O)C4CCOCC4)c3)c2)n1 | 169 | 
35 | O=C(CSc1nc[nH]n1)Nc1cccc(COc2ccc(NC(=O)c3cccs3)cc2)c1 | > 300 | 
36 | O=C(CSc1nnc2ccccn12)Nc1cccc(COc2ccc(NC(=O)c3cccs3)cc2)c1 | > 300 | 
37 | COc1cccc(SCC(=O)Nc2cccc(COc3ccc(NC(=O)c4cccs4)cc3)c2)c1 | > 300 | 
38 | Cn1cc(C(=O)Nc2ccc(OCc3cccc(NC(=O)CSc4nnc5ccccn45)c3)cc2)cn1 | > 300 | 
39 | Cc1cc(C)nc(SCC(=O)Nc2cccc(COc3ccc(NC(=O)CCN[C@@H]4CCCC[C@H]4O)cc3)c2)n1 | > 300 | 
